Source: PubChem BioAssay (Broad Institute)
This is a sample that favours compounds with a hit; in the whole collection about 2.2% have one here.
rRNA inh HTS: inhibits bacterial ribosomal RNA function over humanized ribosomes. E. coli WT GFP vs humanized-ribosome RFP mutants, fluorescence, 24 h; active compounds read low; DMSO median 0, no signal -100. GFP signal change (wild-type ribosome), % (no concentration beside the values). actives 1.6% (n = 350,000). AID 720706;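 active means significant combined selectivity score with lowered wild-type GFP, culture density cut under 30%, mutant RFP and density less affected; inactive means any of these conditions unmet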
HIV Env fusion: inhibitors of HIV Env-mediated cell fusion; inhibition, % at 12.3 µM; actives 1.1% (n = 360,000); HeLa-JRFL Env/CEM21 cell fusion, luciferase;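 active means mean replicate inhibition score of at least 50 and every replicate individually at or above 50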
ERp5 inh: blocks human ERp5 reductase activity on insulin | ERp5 insulin aggregation, absorbance 650 nm, 90 min | inhibition, % at 9.99 µM | actives 0.05% (n = 350,000) | AID 651711;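 active means mean replicate inhibition above about 25%, with every replicate also reaching it, limit read from the data, passing the limit was not always enough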
FN deposition inh: fibronectin deposition inhibition; AH1F fibroblasts, Alexa488-fibronectin deposition fluorescence, overnight; inhibition, % at 12.6 µM; actives 0.086% (n = 350,000); AID 743247;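 active means mean inhibition across replicates of 30% or more, regardless of how many single replicates reach that level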
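test system = AH1F fibroblasts assembling fluorescent fibronectin matrix | quantity = 10000 AH1F cells per well | buffer or medium = DMEM plus 2% serum, read in PBS | doses = single dose, pinned | incubation = 1 h cell attachment, overnight exposure to compound and label | detection = fluorescence at 485 nm excitation, 525 nm emission | read-out basis = inhibition from reduced deposited-fibronectin fluorescence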
PvdQ acylase: P. aeruginosa PvdQ acylase inhibition; purified PvdQ acylase, fluorescence plate reader; inhibition, % at 10 µM; actives 0.063% (n = 340,000); AID 488965; in the data active means inhibition above about 30%, passing the limit was not always enough
PDI inh: PDI (human) enzyme inhibition; P07237; PDI insulin aggregation turbidity, A650, 90 min; inhibition, % at 10 µM; actives 0.052% (n = 350,000); AID 588391;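 active means mean inhibition across replicates of 30% or more, whatever share of single replicates reach that level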
Target sequence (P07237 whole entry, looked up): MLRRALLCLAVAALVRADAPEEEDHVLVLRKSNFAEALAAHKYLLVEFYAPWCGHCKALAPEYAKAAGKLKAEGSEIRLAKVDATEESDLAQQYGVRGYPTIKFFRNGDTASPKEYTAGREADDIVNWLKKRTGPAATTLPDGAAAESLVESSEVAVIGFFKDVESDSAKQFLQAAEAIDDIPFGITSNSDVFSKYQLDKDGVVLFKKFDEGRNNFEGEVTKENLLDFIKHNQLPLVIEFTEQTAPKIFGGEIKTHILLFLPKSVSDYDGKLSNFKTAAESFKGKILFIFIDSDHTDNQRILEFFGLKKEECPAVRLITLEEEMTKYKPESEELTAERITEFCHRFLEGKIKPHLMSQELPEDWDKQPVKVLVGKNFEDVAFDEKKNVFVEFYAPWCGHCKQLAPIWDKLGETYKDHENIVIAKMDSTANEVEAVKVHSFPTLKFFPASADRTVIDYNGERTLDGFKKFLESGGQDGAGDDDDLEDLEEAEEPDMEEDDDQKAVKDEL
Each line names hits and unclear results; the compound was inactive in the other large screens.

O=C(O)[C@H]1[C@H](CO)[C@H]2Cn3c(ccc(C4=CCCCC4)c3=O)[C@@H]1N2C(=O)Cc1ccccn1	none (no result: PvdQ acylase, PDI inh)
CC12CCC3C(CCC4(O)CC(O)CCC34C=O)C1(O)CCC2C1=CC(=O)OC1 (stereo unspecified)	none
C[C@]12CCC3C(CCC4=CC(O)CC[C@@]43/C=N/O)C1(O)CCC2C1=CC(=O)OC1 (stereo partly specified)	HIV Env fusion 93
CC(=O)OC1CC2(O)C3CCC4CC(O)CCC4(C)C3CCC2(C)C1C1=CC(=O)OC1 (stereo unspecified)	HIV Env fusion 102
S=C(NCCc1ccccc1)N1Cc2cc(N3CCCCC3)ccc2-n2nncc2C1	HIV Env fusion 75 (no result: PvdQ acylase, PDI inh)
Cn1nc(-c2ccc(OCC(=O)N3CCN(Cc4ccccc4)CC3)cc2)c2ccccc2c1=O	HIV Env fusion 71 (no result: rRNA inh HTS, ERp5 inh, FN deposition inh)
CC(=O)OC1CC(OC2C(O)CC(OC3C(O)CC(OC4CCC5(C)C(CCC6C5CCC5(C)C(C7=CC(=O)OC7)C(O)CC65O)C4)OC3C)OC2C)OC(C)C1OC1OC(CO)C(O)C(O)C1O (stereo unspecified)	HIV Env fusion 85
S=C(NCCc1ccccc1)N1Cc2cc(-c3ccccc3)ccc2-n2nncc2C1	none (no result: PvdQ acylase, PDI inh)
Cn1c(NN=O)nc2ccccc21	rRNA inh HTS -23 (no result: FN deposition inh)
O=C(Nc1cccc(Cl)c1)OC1CN2CCC1CC2 (stereo unspecified)	rRNA inh HTS -39 (no result: ERp5 inh)
CN1C(=O)N(C)C(=O)C2(Cc3cc([N+](=O)[O-])ccc3N3CCN(C(=O)c4ccccc4)CC32)C1=O (stereo unspecified)	none
Cc1nc2cc(-c3ccc(Cl)cc3)nn2c(C)c1CCC(=O)N1CCC2(CC1)OCCO2	HIV Env fusion 79 (no result: rRNA inh HTS, ERp5 inh)
O=c1cccc2n1CC1CC2CN(c2nc(N3CCCCC3)nc(N3CCCCC3)n2)C1 (stereo unspecified)	HIV Env fusion 82
O=[N+]([O-])c1ccc(N2CCOCC2)c2cccnc12	none
C[C@]12CC[C@H]3[C@@H](CC[C@]4(O)C[C@@H](O)CC[C@]34C=O)[C@@]1(O)CC[C@@H]2C1=CC(=O)OC1	none (no result: rRNA inh HTS)
O=C(Cc1ccccc1)N1CCCCN2[C@H](CO)[C@H](c3ccc(C#CC4(O)CCCC4)cc3)[C@H]2C1	none (no result: HIV Env fusion, FN deposition inh, PvdQ acylase, PDI inh)
COC(=O)[C@H]1[C@H](CO)[C@H]2Cn3c(ccc(C4=CCCCC4)c3=O)[C@@H]1N2CCc1ccccc1	none (no result: HIV Env fusion, FN deposition inh, PvdQ acylase, PDI inh)
CC1OC(OC2C(O)CC(OC3C(O)CC(OC4CCC5(C)C(CCC6C5CCC5(C)C(C7=CC(=O)OC7)C(O)CC65O)C4)OC3C)OC2C)CC(O)C1O (stereo unspecified)	HIV Env fusion 63 (no result: rRNA inh HTS)
C[C@H]1O[C@@H](OC2CC[C@]3(C=O)[C@H]4CC[C@]5(C)[C@@H](C6=CC(=O)OC6)CC[C@]5(O)[C@@H]4CC[C@]3(O)C2)CC2OC(C)(C)OC21 (stereo partly specified)	HIV Env fusion 82
C[C@]12C=CC(=O)C=C1C=C[C@@H]1C2CC[C@]2(C)C(=O)CCC12 (stereo partly specified)	rRNA inh HTS -28
CC(Cc1ccsc1)NCc1cn[nH]c1-c1ccc(F)cc1F (stereo unspecified)	HIV Env fusion 63
COc1ccc(-c2[nH]ncc2CNC(C)Cc2ccsc2)c(F)c1 (stereo unspecified)	none (no result: FN deposition inh)
O=[N+]([O-])c1ccc(N2CCOCC2)c2c1no[n+]2[O-]	rRNA inh HTS -24 (no result: PvdQ acylase)
Cn1cccc1CN1CCN(C(=O)COc2ccccc2)CC1	none (no result: rRNA inh HTS, HIV Env fusion, ERp5 inh, FN deposition inh)
CCCNC(=O)N1[C@@H]2c3ccc(-c4ccccc4OC)c(=O)n3C[C@H]1[C@H](CO)[C@H]2C(=O)O	none (no result: HIV Env fusion, FN deposition inh, PvdQ acylase, PDI inh)
CC(C)NC(=O)N1C[C@@H]2N[C@H](C1)C2c1ccc(Br)cc1 (stereo partly specified)	none (no result: HIV Env fusion, ERp5 inh, PvdQ acylase, PDI inh)
CCC(CC)N1CCN(Cc2nc3ccccc3c(=O)n2-c2ccc(F)cc2)CC1	none
O=c1c2ccccc2nc(CN2CCCCCC2)n1-c1ccc(F)cc1	HIV Env fusion 71
O=C1NC(=O)C2(Cc3cc([N+](=O)[O-])ccc3N3CCN(C(=O)c4ccccc4)CC32)C(=O)N1 (stereo unspecified)	rRNA inh HTS -29
